Source: ChEMBL document CHEMBL4007404, “Identification of High-Potency Human TLR8 and Dual TLR7/TLR8 Agonists in Pyrimidine-2,4-diamines” (J Med Chem, 2017)
Calls of active or inactive are those of the source. The rule behind the calls is not given here.

How the values were obtained:
Format in all cases: cell-based
Toll-like receptor 7 = target: T1, Toll-like receptor 7 (Homo sapiens, UniProt Q9NYK1); assay: Agonist activity at human TLR7 expressed in HEK293 cells co-expressing secreted alkaline phosphatase assessed as induction of NF-kappaB/AP-1 promoter activity by measuring increase in secreted alkaline phosphatase level by spectrophotometric method
T1 sequence (Q9NYK1 whole entry): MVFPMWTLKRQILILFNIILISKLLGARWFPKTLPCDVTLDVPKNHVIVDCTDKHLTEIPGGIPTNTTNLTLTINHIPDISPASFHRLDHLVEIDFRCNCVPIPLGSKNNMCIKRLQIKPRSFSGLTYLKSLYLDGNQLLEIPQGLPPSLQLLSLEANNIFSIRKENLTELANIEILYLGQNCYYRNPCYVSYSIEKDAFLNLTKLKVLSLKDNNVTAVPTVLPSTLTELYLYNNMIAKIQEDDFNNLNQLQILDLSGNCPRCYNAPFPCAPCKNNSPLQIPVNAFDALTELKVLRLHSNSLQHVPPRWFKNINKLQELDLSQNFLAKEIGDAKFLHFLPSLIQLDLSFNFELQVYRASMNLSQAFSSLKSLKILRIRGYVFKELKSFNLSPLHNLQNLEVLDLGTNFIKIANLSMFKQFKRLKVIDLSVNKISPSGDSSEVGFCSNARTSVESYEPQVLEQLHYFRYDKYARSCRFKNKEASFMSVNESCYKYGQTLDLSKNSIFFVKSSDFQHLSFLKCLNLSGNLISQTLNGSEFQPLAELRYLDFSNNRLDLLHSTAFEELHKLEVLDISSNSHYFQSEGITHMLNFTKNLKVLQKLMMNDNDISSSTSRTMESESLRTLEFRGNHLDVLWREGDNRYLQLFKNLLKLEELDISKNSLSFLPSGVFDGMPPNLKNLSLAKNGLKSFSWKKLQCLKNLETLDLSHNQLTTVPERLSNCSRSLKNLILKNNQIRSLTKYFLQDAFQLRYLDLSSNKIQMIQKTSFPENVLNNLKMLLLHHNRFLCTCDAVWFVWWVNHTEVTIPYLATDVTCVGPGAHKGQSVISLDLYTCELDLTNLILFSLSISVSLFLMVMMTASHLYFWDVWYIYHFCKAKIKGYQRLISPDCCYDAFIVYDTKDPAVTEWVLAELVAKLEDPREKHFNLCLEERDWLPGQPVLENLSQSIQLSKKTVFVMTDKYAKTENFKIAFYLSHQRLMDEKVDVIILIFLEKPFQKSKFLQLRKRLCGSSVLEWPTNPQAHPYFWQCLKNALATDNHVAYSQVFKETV
Outline: (§1)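 HEK293 cells stably co-transfected with the relevant human TLR (2, 3, 4, 5, 7, 8 or 9) plus an NF-κB/AP-1-driven secreted alkaline phosphatase reporter, kept in selection medium. Cells at ~10⁵ cells/ml were exposed to graded concentrations of stimuli in 384-well format, liquid-handler assisted. Supernatant sAP was read at 620 nm with an alkaline phosphatase-specific chromogen.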

Toll-like receptor 8 = target: T2, Toll-like receptor 8 (Homo sapiens, UniProt Q9NR97); assay: Agonist activity at human TLR8 expressed in HEK293 cells co-expressing secreted alkaline phosphatase assessed as induction of NF-kappaB/AP-1 promoter activity by measuring increase in secreted alkaline phosphatase level by spectrophotometric method; outline: as §1
T2 sequence (Q9NR97 whole entry): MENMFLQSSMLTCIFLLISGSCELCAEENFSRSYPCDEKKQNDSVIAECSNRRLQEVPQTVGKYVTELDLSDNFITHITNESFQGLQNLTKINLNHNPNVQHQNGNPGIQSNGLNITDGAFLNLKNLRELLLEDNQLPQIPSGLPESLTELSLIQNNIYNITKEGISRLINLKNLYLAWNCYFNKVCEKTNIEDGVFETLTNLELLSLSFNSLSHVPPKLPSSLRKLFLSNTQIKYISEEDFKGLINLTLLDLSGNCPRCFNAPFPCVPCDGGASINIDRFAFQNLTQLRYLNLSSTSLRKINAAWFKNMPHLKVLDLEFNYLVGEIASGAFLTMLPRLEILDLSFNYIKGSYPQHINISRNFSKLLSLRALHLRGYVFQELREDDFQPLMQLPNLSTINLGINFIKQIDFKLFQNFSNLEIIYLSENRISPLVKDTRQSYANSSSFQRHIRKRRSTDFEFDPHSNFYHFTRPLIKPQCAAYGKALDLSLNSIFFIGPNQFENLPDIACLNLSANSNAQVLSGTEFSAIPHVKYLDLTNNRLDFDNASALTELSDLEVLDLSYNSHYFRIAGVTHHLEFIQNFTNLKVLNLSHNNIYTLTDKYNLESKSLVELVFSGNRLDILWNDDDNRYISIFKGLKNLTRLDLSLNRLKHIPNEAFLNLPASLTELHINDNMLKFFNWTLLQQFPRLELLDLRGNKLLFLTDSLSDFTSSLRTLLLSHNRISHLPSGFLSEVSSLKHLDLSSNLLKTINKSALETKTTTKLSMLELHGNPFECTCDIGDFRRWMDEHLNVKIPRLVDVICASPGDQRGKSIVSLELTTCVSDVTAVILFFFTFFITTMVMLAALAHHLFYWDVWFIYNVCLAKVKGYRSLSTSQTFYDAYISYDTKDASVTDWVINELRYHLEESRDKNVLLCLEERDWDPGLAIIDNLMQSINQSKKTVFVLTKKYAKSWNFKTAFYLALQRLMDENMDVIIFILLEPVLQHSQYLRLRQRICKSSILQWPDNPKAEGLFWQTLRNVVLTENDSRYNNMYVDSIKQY

[1] = target: Toll-like receptor 2 (Homo sapiens) (UniProt O60603); assay: Activity at human TLR2 expressed in HEK293 cells co-expressing secreted alkaline phosphatase assessed as induction of NF-kappaB/AP-1 promoter activity by measuring increase in secreted alkaline phosphatase level by spectrophotometric method; outline: as §1
Toll-like receptor 2 (Homo sapiens), sequence (O60603 whole entry): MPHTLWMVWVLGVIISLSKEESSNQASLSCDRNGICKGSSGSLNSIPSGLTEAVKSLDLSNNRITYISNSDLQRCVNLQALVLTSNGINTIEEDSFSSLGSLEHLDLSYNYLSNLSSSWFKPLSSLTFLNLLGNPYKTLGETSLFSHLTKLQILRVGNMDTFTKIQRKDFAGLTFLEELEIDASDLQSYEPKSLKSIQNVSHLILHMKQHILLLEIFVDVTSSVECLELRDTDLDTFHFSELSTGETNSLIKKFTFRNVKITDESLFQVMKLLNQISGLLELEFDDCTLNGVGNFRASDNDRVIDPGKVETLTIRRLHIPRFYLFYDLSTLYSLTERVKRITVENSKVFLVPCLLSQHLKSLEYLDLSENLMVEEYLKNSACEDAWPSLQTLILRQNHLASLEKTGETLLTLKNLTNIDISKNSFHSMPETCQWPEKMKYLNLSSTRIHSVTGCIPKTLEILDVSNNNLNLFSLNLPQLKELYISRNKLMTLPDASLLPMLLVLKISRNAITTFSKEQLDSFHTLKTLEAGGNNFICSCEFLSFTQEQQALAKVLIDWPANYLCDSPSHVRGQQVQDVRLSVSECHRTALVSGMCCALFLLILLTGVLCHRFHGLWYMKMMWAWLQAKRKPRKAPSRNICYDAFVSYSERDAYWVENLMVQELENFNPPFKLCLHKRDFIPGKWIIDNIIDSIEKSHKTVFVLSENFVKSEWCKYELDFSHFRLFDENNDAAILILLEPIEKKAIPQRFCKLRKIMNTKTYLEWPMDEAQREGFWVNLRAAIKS

[2] = target: Toll-like receptor 3 (Homo sapiens) (UniProt O15455); assay: Activity at human TLR3 expressed in HEK293 cells co-expressing secreted alkaline phosphatase assessed as induction of NF-kappaB/AP-1 promoter activity by measuring increase in secreted alkaline phosphatase level by spectrophotometric method; outline: as §1
Toll-like receptor 3 (Homo sapiens), sequence (O15455 whole entry): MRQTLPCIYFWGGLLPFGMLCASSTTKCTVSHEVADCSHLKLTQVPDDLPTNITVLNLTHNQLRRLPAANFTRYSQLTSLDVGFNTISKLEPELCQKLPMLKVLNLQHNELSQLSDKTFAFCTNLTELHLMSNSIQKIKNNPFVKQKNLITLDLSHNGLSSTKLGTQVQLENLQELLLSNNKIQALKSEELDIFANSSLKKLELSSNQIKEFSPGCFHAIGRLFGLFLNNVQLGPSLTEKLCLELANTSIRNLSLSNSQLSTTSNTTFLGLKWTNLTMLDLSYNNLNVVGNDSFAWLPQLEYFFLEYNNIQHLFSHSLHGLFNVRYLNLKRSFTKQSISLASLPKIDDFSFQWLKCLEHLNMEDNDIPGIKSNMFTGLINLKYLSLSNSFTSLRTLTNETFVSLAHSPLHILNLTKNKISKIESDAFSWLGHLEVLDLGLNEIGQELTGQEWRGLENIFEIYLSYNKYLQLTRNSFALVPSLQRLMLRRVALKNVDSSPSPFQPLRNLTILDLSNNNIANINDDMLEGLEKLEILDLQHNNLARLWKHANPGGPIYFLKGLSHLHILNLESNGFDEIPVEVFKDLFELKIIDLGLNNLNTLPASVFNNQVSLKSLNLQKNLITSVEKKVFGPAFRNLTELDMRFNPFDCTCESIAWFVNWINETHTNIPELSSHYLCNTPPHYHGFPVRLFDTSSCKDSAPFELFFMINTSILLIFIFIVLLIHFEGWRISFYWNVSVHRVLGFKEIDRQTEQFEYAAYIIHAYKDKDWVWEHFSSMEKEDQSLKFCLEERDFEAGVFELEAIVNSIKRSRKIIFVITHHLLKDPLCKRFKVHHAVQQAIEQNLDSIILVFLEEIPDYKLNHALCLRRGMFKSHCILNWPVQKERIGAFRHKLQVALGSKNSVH

[3] = target: Toll-like receptor 4 (Homo sapiens) (UniProt O00206); assay: Activity at human TLR4 expressed in HEK293 cells co-expressing secreted alkaline phosphatase assessed as induction of NF-kappaB/AP-1 promoter activity by measuring increase in secreted alkaline phosphatase level by spectrophotometric method; outline: as §1
Toll-like receptor 4 (Homo sapiens), sequence (O00206 whole entry): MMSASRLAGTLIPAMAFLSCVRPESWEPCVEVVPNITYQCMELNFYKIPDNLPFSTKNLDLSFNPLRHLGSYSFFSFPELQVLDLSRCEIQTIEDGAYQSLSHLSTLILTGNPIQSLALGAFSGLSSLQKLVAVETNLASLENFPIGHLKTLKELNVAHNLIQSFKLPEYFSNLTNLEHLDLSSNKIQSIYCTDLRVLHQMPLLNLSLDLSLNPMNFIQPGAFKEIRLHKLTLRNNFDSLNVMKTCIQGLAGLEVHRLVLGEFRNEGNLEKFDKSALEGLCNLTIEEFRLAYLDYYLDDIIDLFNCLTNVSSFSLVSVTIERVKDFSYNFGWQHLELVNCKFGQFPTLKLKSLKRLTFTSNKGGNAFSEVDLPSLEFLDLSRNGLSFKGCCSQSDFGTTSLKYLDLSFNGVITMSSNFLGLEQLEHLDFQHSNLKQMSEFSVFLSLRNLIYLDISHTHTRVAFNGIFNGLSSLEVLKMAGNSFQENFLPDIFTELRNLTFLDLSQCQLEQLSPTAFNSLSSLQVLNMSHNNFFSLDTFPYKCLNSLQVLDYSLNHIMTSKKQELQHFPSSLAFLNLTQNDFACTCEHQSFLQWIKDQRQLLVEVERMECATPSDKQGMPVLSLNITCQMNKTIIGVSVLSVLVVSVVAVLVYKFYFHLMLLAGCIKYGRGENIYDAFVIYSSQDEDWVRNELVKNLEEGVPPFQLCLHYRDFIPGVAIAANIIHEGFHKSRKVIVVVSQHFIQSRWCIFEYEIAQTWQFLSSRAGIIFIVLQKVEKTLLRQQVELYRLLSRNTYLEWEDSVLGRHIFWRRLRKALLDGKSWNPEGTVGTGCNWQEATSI

[4] = target: Toll-like receptor 5 (Homo sapiens) (UniProt O60602); assay: Activity at human TLR5 expressed in HEK293 cells co-expressing secreted alkaline phosphatase assessed as induction of NF-kappaB/AP-1 promoter activity by measuring increase in secreted alkaline phosphatase level by spectrophotometric method; outline: as §1
Toll-like receptor 5 (Homo sapiens), sequence (O60602 whole entry): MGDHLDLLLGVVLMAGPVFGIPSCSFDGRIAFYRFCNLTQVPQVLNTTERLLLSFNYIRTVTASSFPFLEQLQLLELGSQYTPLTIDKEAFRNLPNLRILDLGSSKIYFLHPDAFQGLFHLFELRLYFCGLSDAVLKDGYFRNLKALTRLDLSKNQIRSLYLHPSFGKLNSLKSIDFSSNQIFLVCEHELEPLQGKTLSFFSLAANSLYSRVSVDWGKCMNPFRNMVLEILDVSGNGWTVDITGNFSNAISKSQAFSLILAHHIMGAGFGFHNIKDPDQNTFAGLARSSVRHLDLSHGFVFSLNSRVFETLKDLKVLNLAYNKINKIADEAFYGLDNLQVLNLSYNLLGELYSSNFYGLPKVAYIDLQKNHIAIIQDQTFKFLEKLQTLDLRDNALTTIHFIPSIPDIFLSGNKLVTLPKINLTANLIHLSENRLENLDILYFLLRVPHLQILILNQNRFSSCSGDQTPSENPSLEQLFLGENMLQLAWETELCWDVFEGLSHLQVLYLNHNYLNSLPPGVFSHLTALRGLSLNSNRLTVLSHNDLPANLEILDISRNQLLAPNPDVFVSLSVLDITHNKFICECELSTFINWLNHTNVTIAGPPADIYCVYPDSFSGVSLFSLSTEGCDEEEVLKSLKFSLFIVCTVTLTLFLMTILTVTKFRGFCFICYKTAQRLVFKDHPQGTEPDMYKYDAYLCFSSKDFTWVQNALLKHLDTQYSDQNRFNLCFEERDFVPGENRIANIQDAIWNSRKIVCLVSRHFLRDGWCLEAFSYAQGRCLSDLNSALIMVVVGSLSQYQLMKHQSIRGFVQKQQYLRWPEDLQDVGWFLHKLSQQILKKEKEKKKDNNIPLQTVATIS

SMILES | EC50 (Toll-like receptor 7) | EC50 (Toll-like receptor 8) | Activity [1] | Activity [2] | Activity [3] | Activity [4]
CCCCNc1nc(N)nc(C)c1CCCN1CCNCC1 | 1640 nM | 500 nM | inactive | inactive | inactive | inactive
CCCCNc1nc(N)nc(C)c1CCCN(C)CCOC | 1240 nM | 203 nM | inactive | inactive | inactive | inactive
CCCCNc1nc(N)nc(C)c1CCCn1cncn1 | 1160 nM | 1050 nM | inactive | inactive | inactive | inactive
CCCCNc1nc(N)nc(C)c1CCCN1C(=O)c2ccccc2C1=O | 1290 nM | 453 nM | inactive | inactive | inactive | inactive
CCCCNc1nc(N)nc(C)c1CC | 1270 nM | 1660 nM | inactive | inactive | inactive | inactive
CCCCNc1nc(N)nc(C)c1CCCCO | 1020 nM | 1310 nM | inactive | inactive | inactive | inactive
CCCCNc1nc(N)nc(C)c1CCC(C)(C)O | 3260 nM | 3140 nM | inactive | inactive | inactive | inactive
CCCCNc1nc(N)nc(C)c1CCCC(C)(C)O | 2890 nM | 1220 nM | inactive | inactive | inactive | inactive

Stronger by EC50 (Toll-like receptor 7), values ahead:

EC50 (Toll-like receptor 7) | EC50 (Toll-like receptor 8) | Activity [1] | Activity [2] | Activity [3] | Activity [4] | SMILES
265 nM | 830 nM | inactive | inactive | inactive | inactive | CCCCNc1nc(N)nc(C)c1CCCCCc1ccccc1
194 nM | 749 nM | inactive | inactive | inactive | inactive | CCCCNc1nc(N)nc(C)c1CCCc1ccccc1
710 nM | 133 nM | inactive | inactive | inactive | inactive | CCCCNc1nc(N)nc(C)c1CCCN1CCCCC1
262 nM | 857 nM | inactive | inactive | inactive | inactive | CCCCNc1nc(N)nc(C)c1CCCCc1ccccc1
398 nM | 1050 nM | inactive | inactive | inactive | inactive | CCCCNc1nc(N)nc(C)c1CCCn1cccn1
590 nM | 780 nM | inactive | inactive | inactive | inactive | CCCCNc1nc(N)nc(C)c1CCCC
251 nM | 179 nM | inactive | inactive | inactive | inactive | CCCCNc1nc(N)nc(C)c1CCCN1CCN(C)CC1
379 nM | 366 nM | inactive | inactive | inactive | inactive | CCCCNc1nc(N)nc(C)c1CCCn1c(C)nc2ccccc21
714 nM | 167 nM | inactive | inactive | inactive | inactive | CCCCNc1nc(N)nc(C)c1CCCN1CCSCC1
958 nM | 126 nM | inactive | inactive | inactive | inactive | CCCCNc1nc(N)nc(C)c1CCCN(C)C
